{"source": "ChEMBL document CHEMBL1140098", "about": "“Dipeptide boronic acid inhibitors of dipeptidyl peptidase IV: determinants of potency and in vivo efficacy and safety” (J Med Chem, 2008)", "key": {"[1]": {"experiment": "Toxicity in po dosed Sprague-Dawley rat assessed as maximum tolerated dose", "assay_type": "organism-based", "settings": "in vivo", "procedure,_shortened": "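Sprague-Dawley rats given escalating single doses; animals observed for adverse signs; lethargic or dead animals necropsied; maximum tolerated dose taken as the highest dose without adverse effects.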"}, "[2]": {"test_system": "Rattus norvegicus", "experiment": "Inhibition of DPP4 in po dosed Sprague-Dawley rat plasma after 24 hrs", "assay_type": "functional, organism-based", "procedure,_shortened": "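Sprague-Dawley rats, 4-6 per inhibitor, single oral gavage dose across a dose range. Plasma DPP-IV activity sampled 6 times over 24 h post-dose. Percent change derived by comparing each treated sample's plasma activity with its own predose activity.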"}, "[3]": {"test_system": "Rattus norvegicus", "experiment": "Toxicity in po dosed Sprague-Dawley rat assessed as maximum tolerated dose relative to Val-boroPro", "assay_type": "organism-based", "settings": "in vivo"}, "[4]": {"test_system": "Rattus norvegicus", "experiment": "Inhibition of DPP4 in Sprague-Dawley rat plasma at 6 mg/kg, po after 4 hrs", "settings": "read-out: INH"}, "[5]": {"test_system": "Mus musculus", "experiment": "Reduction of glucose level in po dosed C57BL/6 mouse by oral glucose tolerance test", "assay_type": "functional, organism-based", "procedure,_shortened": "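Male C57BL/6 mice, 7-8 per group, fasted 20 h, given vehicle or inhibitor by oral gavage at various doses. Oral glucose challenge (5 g/kg) 60 min later. Blood glucose read at 5 time points over 120 min.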"}, "[6]": {"target": "Dipeptidyl peptidase 4 (Homo sapiens, UniProt P27487)", "sequence (P27487 whole entry)": "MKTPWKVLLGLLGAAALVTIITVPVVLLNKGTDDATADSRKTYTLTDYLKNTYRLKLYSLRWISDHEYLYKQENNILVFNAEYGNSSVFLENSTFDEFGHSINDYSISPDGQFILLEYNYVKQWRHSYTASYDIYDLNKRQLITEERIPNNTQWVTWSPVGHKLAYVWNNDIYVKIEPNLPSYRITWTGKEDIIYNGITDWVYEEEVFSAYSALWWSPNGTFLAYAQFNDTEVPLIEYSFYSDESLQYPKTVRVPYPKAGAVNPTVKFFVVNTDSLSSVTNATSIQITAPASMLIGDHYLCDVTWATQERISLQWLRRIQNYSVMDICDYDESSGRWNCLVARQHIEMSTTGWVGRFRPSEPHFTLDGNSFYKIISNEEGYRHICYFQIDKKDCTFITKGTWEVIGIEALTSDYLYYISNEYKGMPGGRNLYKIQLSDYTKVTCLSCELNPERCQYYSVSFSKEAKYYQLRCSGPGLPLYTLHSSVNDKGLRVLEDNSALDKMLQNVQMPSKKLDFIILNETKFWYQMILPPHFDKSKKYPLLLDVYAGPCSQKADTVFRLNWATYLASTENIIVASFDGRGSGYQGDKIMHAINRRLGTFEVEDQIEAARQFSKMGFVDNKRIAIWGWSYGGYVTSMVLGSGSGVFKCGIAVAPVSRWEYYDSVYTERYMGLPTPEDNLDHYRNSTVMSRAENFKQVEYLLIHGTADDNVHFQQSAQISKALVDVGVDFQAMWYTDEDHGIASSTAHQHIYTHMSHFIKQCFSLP", "experiment": "Inhibition of human placental DPP4"}, "[7]": {"experiment": "Therapeutic index, ratio of MTD to drug level causing maximal reduction of glucose AUC in po dosed Sprague-Dawley rat", "settings": "in vivo"}}}
{"smiles": "C[C@H](NC(=O)[C@@H](N)CCC(=O)O)B(O)O", "values": [{"measurement": "MTD", "setting": "[1]", "value": "> 500", "unit": "mg/kg"}, {"measurement": "Activity", "setting": "[2]", "value": "Dose-dependent effect"}, {"measurement": "Activity", "setting": "[3]", "value": 20000}, {"measurement": "inhibition in vivo at 6 mg/kg", "setting": "[4]", "value": 80, "unit": "%"}, {"measurement": "Activity", "setting": "[5]", "value": "Dose-dependent effect"}]}
{"smiles": "CC(=O)N[C@H](C(=O)N1CCC[C@H]1B(O)O)C(C)C", "values": [{"measurement": "Ki", "setting": "[6]", "value": 3300, "unit": "nM"}]}
{"smiles": "NCC(=O)N1CCC[C@H]1B(O)O", "values": [{"measurement": "Ki", "setting": "[6]", "value": 0.4, "unit": "nM"}]}
{"smiles": "CC[C@@H](C)[C@H](N)C(=O)N1CCSC1", "values": [{"measurement": "selectivity ratio", "setting": "[7]", "value": "< 15"}, {"measurement": "MTD", "setting": "[1]", "value": "< 300", "unit": "mg/kg"}, {"measurement": "Activity", "setting": "[3]", "value": "< 12000"}]}
{"smiles": "N[C@@H](CCC(=O)O)C(=O)N1CCC[C@H]1B(O)O", "values": [{"measurement": "Ki", "setting": "[6]", "value": 1.8, "unit": "nM"}]}
{"smiles": "CC[C@H](C)[C@H](N)C(=O)N1CCSC1", "values": [{"measurement": "selectivity ratio", "setting": "[7]", "value": "> 35"}, {"measurement": "MTD", "setting": "[1]", "value": "> 700", "unit": "mg/kg"}, {"measurement": "Activity", "setting": "[3]", "value": "> 28000"}]}
{"smiles": "C[C@H](N)C(=O)N1CCC[C@H]1B(O)O", "values": [{"measurement": "Activity", "setting": "[2]", "value": "Dose-dependent effect"}, {"measurement": "Activity", "setting": "[3]", "value": 200}, {"measurement": "Activity", "setting": "[5]", "value": "Dose-dependent effect"}]}
{"smiles": "CC(C)[C@H](N)C(=O)N1CCC[C@H]1B(O)O", "note": "[TALABOSTAT]", "values": [{"measurement": "Activity", "setting": "[2]", "value": "Dose-dependent effect"}, {"measurement": "Activity", "setting": "[3]", "value": 1}, {"measurement": "Activity", "setting": "[5]", "value": "Dose-dependent effect"}]}
